The RNAGym collection of RNA variant scans (doi:10.1002/anie.201605470)

B1: Osa-1-4 twister ribozyme (parent)
chain: CCGCCUAACACUGCCAAUGCCGGUCCCAAGCCCGGAUAAAAGUGGAGGGGGCGG

Variants of: B1
Assay: self-cleavage, relative activity (ratio to wild type); higher = more cleavage; co-transcriptional
Outline: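 The 48 positions downstream of the cleavage site in a DNA template for a 54-nucleotide Oryza sativa twister ribozyme carried 97 % wild-type base and 1 % of each other base. After in vitro transcription (2 h, 37 °C) with co-transcriptional self-cleavage, the RNA was reverse-transcribed with a template-switching oligonucleotide, PCR-amplified and deep-sequenced. Relative activity is the fraction cleaved, judged by reads with or without upstream sequence and normalised to wild type.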

Variant	self-cleavage
CCGCCUCACACUGCCAAUGCUGGUCCCAAGCCCGGAUAAAAGUGGAGGGGGCGG [A7C C21U]	0.04
CCGCCUCACACUGCCAAUGCGGGUCCCAAGCCCGGAUAAAAGUGGAGGGGGCGG [A7C C21G]	0.01
CCGCCUCACACUGCCAAUGCAGGUCCCAAGCCCGGAUAAAAGUGGAGGGGGCGG [A7C C21A]	0.06
CCGCCUCAAACUGCCAAUGCCGGUCCCAAGCCCGGAUAAAAGUGGAGGGGGCGG [A7C C9A]	0.09
CCGCCUCAGACUGCCAAUGCCGGUCCCAAGCCCGGAUAAAAGUGGAGGGGGCGG [A7C C9G]	0.04
CCGCCUCAUACUGCCAAUGCCGGUCCCAAGCCCGGAUAAAAGUGGAGGGGGCGG [A7C C9U]	0.02
CCGCCUCACACUGCCAAUGCCGGUCCCAAGCCCGGAUAAAAGUGGAUGGGGCGG [A7C G47U]	0.03
CCGCCUCACACUGCCAAUGCCGGUCCCAAGCCCGGAUAAAAGUGGAAGGGGCGG [A7C G47A]	0.04
CCGCCUCACACUGCCAAUGCCGGUCCCAAGCCCGGAUAAAAGUGGACGGGGCGG [A7C G47C]	0.02
CCGCCUCACACUGCCAAUGCCUGUCCCAAGCCCGGAUAAAAGUGGAGGGGGCGG [A7C G22U]	0.04
CCGCCUCACACUGCCAAUGCCAGUCCCAAGCCCGGAUAAAAGUGGAGGGGGCGG [A7C G22A]	0.07
CCGCCUCACACUGCCAAUGCCCGUCCCAAGCCCGGAUAAAAGUGGAGGGGGCGG [A7C G22C]	0.02
CCGCCUCACACUGCCAAUGCCGGUCCCAAGCCCGGAUAAAAGUGGAGGGGCCGG [A7C G51C]	0.02
CCGCCUCACACUGCCAAUGCCGGUCCCAAGCCCGGAUAAAAGUGGAGGGGACGG [A7C G51A]	0.04
CCGCCUCACACUGCCAAUGCCGGUCCCAAGCCCGGAUAAAAGUGGAGGGGUCGG [A7C G51U]	0.03
CCGCCUCACACCGCCAAUGCCGGUCCCAAGCCCGGAUAAAAGUGGAGGGGGCGG [A7C U12C]	0.04
CCGCCUCACACAGCCAAUGCCGGUCCCAAGCCCGGAUAAAAGUGGAGGGGGCGG [A7C U12A]	0.05
CCGCCUCACACGGCCAAUGCCGGUCCCAAGCCCGGAUAAAAGUGGAGGGGGCGG [A7C U12G]	0.09
CCGCCUCACACUGCCAAUGCCGGUCCCAAGCCCGGAUAAAAGUGGAGGGGGCGG [A7C]	0.04
CCGCCUCACACUGCCAAUGCCGGUCCCAAGCCCGGAUAAAAGUGGAGGGCGCGG [A7C G50C]	0.04
CCGCCUCACACUGCCAAUGCCGGUCCCAAGCCCGGAUAAAAGUGGAGGGAGCGG [A7C G50A]	0.04
CCGCCUCACACUGCCAAUGCCGGUCCCAAGCCCGGAUAAAAGUGGAGGGUGCGG [A7C G50U]	0.04
CCGCCUCACACUGCCAAUGCCGGUCCCAAACCCGGAUAAAAGUGGAGGGGGCGG [A7C G30A]	0.01
CCGCCUCACACUGCCAAUGCCGGUCCCAAUCCCGGAUAAAAGUGGAGGGGGCGG [A7C G30U]	0.01
CCGCCUCACACUGCCAAUGCCGGUCCCAACCCCGGAUAAAAGUGGAGGGGGCGG [A7C G30C]	0.01

Variant	self-cleavage
CCGCCUCACACUGCCAAUGCCGUUCCCAAGCCCGGAUAAAAGUGGAGGGGGCGG [A7C G23U]	0.02
CCGCCUCACACUGCCAAUGCCGAUCCCAAGCCCGGAUAAAAGUGGAGGGGGCGG [A7C G23A]	0.05
CCGCCUCACACUGCCAAUGCCGCUCCCAAGCCCGGAUAAAAGUGGAGGGGGCGG [A7C G23C]	0.01
CCGCCUCACACUGCCAAUGCCGGUCCCAAGCUCGGAUAAAAGUGGAGGGGGCGG [A7C C32U]	0.02
CCGCCUCACACUGCCAAUGCCGGUCCCAAGCGCGGAUAAAAGUGGAGGGGGCGG [A7C C32G]	0.02
CCGCCUCACACUGCCAAUGCCGGUCCCAAGCACGGAUAAAAGUGGAGGGGGCGG [A7C C32A]	0.04
CCGCCUCACACUCCCAAUGCCGGUCCCAAGCCCGGAUAAAAGUGGAGGGGGCGG [A7C G13C]	0.02
CCGCCUCACACUUCCAAUGCCGGUCCCAAGCCCGGAUAAAAGUGGAGGGGGCGG [A7C G13U]	0.01
CCGCCUCACACUACCAAUGCCGGUCCCAAGCCCGGAUAAAAGUGGAGGGGGCGG [A7C G13A]	0.02
CCGCCUCACACUGCCAAUGCCGGUCCCAAGCCCGGAUAAAAGUGGAGCGGGCGG [A7C G48C]	0.02
CCGCCUCACACUGCCAAUGCCGGUCCCAAGCCCGGAUAAAAGUGGAGAGGGCGG [A7C G48A]	0.02
CCGCCUCACACUGCCAAUGCCGGUCCCAAGCCCGGAUAAAAGUGGAGUGGGCGG [A7C G48U]	0.01
CCGCCUCACACUGCCAAUGCCGGUGCCAAGCCCGGAUAAAAGUGGAGGGGGCGG [A7C C25G]	0.02
CCGCCUCACACUGCCAAUGCCGGUUCCAAGCCCGGAUAAAAGUGGAGGGGGCGG [A7C C25U]	0.04
CCGCCUCACACUGCCAAUGCCGGUACCAAGCCCGGAUAAAAGUGGAGGGGGCGG [A7C C25A]	0.05
CCGCCUCACACUGCCAAUGUCGGUCCCAAGCCCGGAUAAAAGUGGAGGGGGCGG [A7C C20U]	0.06
CCGCCUCACACUGCCAAUGACGGUCCCAAGCCCGGAUAAAAGUGGAGGGGGCGG [A7C C20A]	0.06
CCGCCUCACACUGCCAAUGGCGGUCCCAAGCCCGGAUAAAAGUGGAGGGGGCGG [A7C C20G]	0.01
CCGCCUCACACUGCCAAUGCCGGUCCCAAGCCCGGAUAAAAGUGGAGGGGGCGC [A7C G54C]	0.05
CCGCCUCACACUGCCAAUGCCGGUCCCAAGCCCGGAUAAAAGUGGAGGGGGCGU [A7C G54U]	0.06
CCGCCUCACACUGCCAAUGCCGGUCCCAAGCCCGGAUAAAAGUGGAGGGGGCGA [A7C G54A]	0.05
CCGCCUCACACUGUCAAUGCCGGUCCCAAGCCCGGAUAAAAGUGGAGGGGGCGG [A7C C14U]	0.04
CCGCCUCACACUGACAAUGCCGGUCCCAAGCCCGGAUAAAAGUGGAGGGGGCGG [A7C C14A]	0.04
CCGCCUCACACUGGCAAUGCCGGUCCCAAGCCCGGAUAAAAGUGGAGGGGGCGG [A7C C14G]	0.03
CCGCCUCACAGUGCCAAUGCCGGUCCCAAGCCCGGAUAAAAGUGGAGGGGGCGG [A7C C11G]	0.04

Variant	self-cleavage
CCGCCUCACAAUGCCAAUGCCGGUCCCAAGCCCGGAUAAAAGUGGAGGGGGCGG [A7C C11A]	0.06
CCGCCUCACAUUGCCAAUGCCGGUCCCAAGCCCGGAUAAAAGUGGAGGGGGCGG [A7C C11U]	0.05
CCGCCUCACACUGCCAAUGCCGGUCCCAAGCCCGGAUAAAAGUGGAGGGGGCAG [A7C G53A]	0.06
CCGCCUCACACUGCCAAUGCCGGUCCCAAGCCCGGAUAAAAGUGGAGGGGGCCG [A7C G53C]	0.01
CCGCCUCACACUGCCAAUGCCGGUCCCAAGCCCGGAUAAAAGUGGAGGGGGCUG [A7C G53U]	0.03
CCGCCUCACACUGCCAAUGCCGGUCUCAAGCCCGGAUAAAAGUGGAGGGGGCGG [A7C C26U]	0.05
CCGCCUCACACUGCCAAUGCCGGUCACAAGCCCGGAUAAAAGUGGAGGGGGCGG [A7C C26A]	0.03
CCGCCUCACACUGCCAAUGCCGGUCGCAAGCCCGGAUAAAAGUGGAGGGGGCGG [A7C C26G]	0.02
CCGCCUCACACUGCGAAUGCCGGUCCCAAGCCCGGAUAAAAGUGGAGGGGGCGG [A7C C15G]	0.07
CCGCCUCACACUGCUAAUGCCGGUCCCAAGCCCGGAUAAAAGUGGAGGGGGCGG [A7C C15U]	0.04
CCGCCUCACACUGCAAAUGCCGGUCCCAAGCCCGGAUAAAAGUGGAGGGGGCGG [A7C C15A]	0.04
CCGCCUCACACUGCCAAUGCCGGUCCCAAGCCCGGAUAAAAUUGGAGGGGGCGG [A7C G42U]	0.02
CCGCCUCACACUGCCAAUGCCGGUCCCAAGCCCGGAUAAAACUGGAGGGGGCGG [A7C G42C]	0.03
CCGCCUCACACUGCCAAUGCCGGUCCCAAGCCCGGAUAAAAAUGGAGGGGGCGG [A7C G42A]	0.04
CCGCCUCACACUGCCAAUGCCGGUCCCAAGCCAGGAUAAAAGUGGAGGGGGCGG [A7C C33A]	0.05
CCGCCUCACACUGCCAAUGCCGGUCCCAAGCCUGGAUAAAAGUGGAGGGGGCGG [A7C C33U]	0.04
CCGCCUCACACUGCCAAUGCCGGUCCCAAGCCGGGAUAAAAGUGGAGGGGGCGG [A7C C33G]	0.02
CCGCCUCACACUGCCAAUGCCGGUCCCAAGCCCGUAUAAAAGUGGAGGGGGCGG [A7C G35U]	0.05
CCGCCUCACACUGCCAAUGCCGGUCCCAAGCCCGAAUAAAAGUGGAGGGGGCGG [A7C G35A]	0.04
CCGCCUCACACUGCCAAUGCCGGUCCCAAGCCCGCAUAAAAGUGGAGGGGGCGG [A7C G35C]	0.04
CCGCCUCACACUGCCAAUGCCGGUCCCAAGCCCGGAUAAAAGUGGAGGAGGCGG [A7C G49A]	0.02
CCGCCUCACACUGCCAAUGCCGGUCCCAAGCCCGGAUAAAAGUGGAGGUGGCGG [A7C G49U]	0.02
CCGCCUCACACUGCCAAUGCCGGUCCCAAGCCCGGAUAAAAGUGGAGGCGGCGG [A7C G49C]	0.01
CCGCCUCCCACUGCCAAUGCCGGUCCCAAGCCCGGAUAAAAGUGGAGGGGGCGG [A7C A8C]	0.07
CCGCCUCUCACUGCCAAUGCCGGUCCCAAGCCCGGAUAAAAGUGGAGGGGGCGG [A7C A8U]	0.06

Variant	self-cleavage
CCGCCUCGCACUGCCAAUGCCGGUCCCAAGCCCGGAUAAAAGUGGAGGGGGCGG [A7C A8G]	0.05
CCGCCUCACACUGCCAAUGCCGGUCCCAAGCCCGGAUAAAAGUAGAGGGGGCGG [A7C G44A]	0.05
CCGCCUCACACUGCCAAUGCCGGUCCCAAGCCCGGAUAAAAGUCGAGGGGGCGG [A7C G44C]	0.05
CCGCCUCACACUGCCAAUGCCGGUCCCAAGCCCGGAUAAAAGUUGAGGGGGCGG [A7C G44U]	0.05
CCGCCUCACACUGCCAAUGCCGGUCCCAAGCCCGGAUAAAAGUGGAGGGGGGGG [A7C C52G]	0.07
CCGCCUCACACUGCCAAUGCCGGUCCCAAGCCCGGAUAAAAGUGGAGGGGGAGG [A7C C52A]	0.06
CCGCCUCACACUGCCAAUGCCGGUCCCAAGCCCGGAUAAAAGUGGAGGGGGUGG [A7C C52U]	0.06
CCGCCUCACACUGCCAAUACCGGUCCCAAGCCCGGAUAAAAGUGGAGGGGGCGG [A7C G19A]	0.05
CCGCCUCACACUGCCAAUUCCGGUCCCAAGCCCGGAUAAAAGUGGAGGGGGCGG [A7C G19U]	0.03
CCGCCUCACACUGCCAAUCCCGGUCCCAAGCCCGGAUAAAAGUGGAGGGGGCGG [A7C G19C]	0.02
CCGCCUCACACUGCCAAUGCCGGUCCCAAGACCGGAUAAAAGUGGAGGGGGCGG [A7C C31A]	0.01
CCGCCUCACACUGCCAAUGCCGGUCCCAAGUCCGGAUAAAAGUGGAGGGGGCGG [A7C C31U]	0.05
CCGCCUCACACUGCCAAUGCCGGUCCCAAGGCCGGAUAAAAGUGGAGGGGGCGG [A7C C31G]	0.02
CCGCCUCACACUGCCAAUGCCGGUCCCAAGCCCAGAUAAAAGUGGAGGGGGCGG [A7C G34A]	0.03
CCGCCUCACACUGCCAAUGCCGGUCCCAAGCCCUGAUAAAAGUGGAGGGGGCGG [A7C G34U]	0.05
CCGCCUCACACUGCCAAUGCCGGUCCCAAGCCCCGAUAAAAGUGGAGGGGGCGG [A7C G34C]	0.04
CCGCCUCACACUGCCAAUGCCGGUCCCAAGCCCGGAUAAAAGUGUAGGGGGCGG [A7C G45U]	0.02
CCGCCUCACACUGCCAAUGCCGGUCCCAAGCCCGGAUAAAAGUGAAGGGGGCGG [A7C G45A]	0.03
CCGCCUCACACUGCCAAUGCCGGUCCCAAGCCCGGAUAAAAGUGCAGGGGGCGG [A7C G45C]	0.01
CCGCCUCACACUGCCAAUGCCGGUCCAAAGCCCGGAUAAAAGUGGAGGGGGCGG [A7C C27A]	0.06
CCGCCUCACACUGCCAAUGCCGGUCCGAAGCCCGGAUAAAAGUGGAGGGGGCGG [A7C C27G]	0.02
CCGCCUCACACUGCCAAUGCCGGUCCUAAGCCCGGAUAAAAGUGGAGGGGGCGG [A7C C27U]	0.03
